Reference: ChEMBL document CHEMBL1154321, “Benzoxazole piperidines as selective and potent somatostatin receptor subtype 5 antagonists” (Bioorg Med Chem Lett, 2009)
≈ marks a conversion by molar mass, not a printed value.

Key:
[1] = Clearance in Wistar rat administered as single dose; type: ADME, organism-based; settings: in vivo
[2] = Solubility in phosphate buffer at pH 6.5 by lyophilization solubility assay; type: physicochemical
In short: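 Lyophilized DMSO stock solutions redissolved in 50 mM phosphate buffer, pH 6.5; solubility read spectrophotometrically.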

[3] = biological target: Somatostatin receptor type 3 (Homo sapiens, UniProt P32745); assay: Displacement of SST14 from human recombinant SST3 receptor
Sequence of Somatostatin receptor type 3 (P32745 whole entry): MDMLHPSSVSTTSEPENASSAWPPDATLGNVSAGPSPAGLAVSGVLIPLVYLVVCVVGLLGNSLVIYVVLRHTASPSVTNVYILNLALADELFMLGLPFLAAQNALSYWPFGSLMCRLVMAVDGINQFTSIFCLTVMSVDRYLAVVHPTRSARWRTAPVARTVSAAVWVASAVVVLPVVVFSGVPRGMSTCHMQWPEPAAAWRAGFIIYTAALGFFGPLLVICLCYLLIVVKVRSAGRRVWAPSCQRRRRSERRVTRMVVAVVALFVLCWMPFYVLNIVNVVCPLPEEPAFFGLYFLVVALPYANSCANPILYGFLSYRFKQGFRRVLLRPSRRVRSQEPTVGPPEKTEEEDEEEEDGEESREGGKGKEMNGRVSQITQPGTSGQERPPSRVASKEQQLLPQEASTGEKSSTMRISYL
In short: (§1)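 Membranes prepared by sonication from cells expressing the SST receptor subtype, incubated with radiolabeled 11-Tyr SST-14 tracer and test compound at varying concentrations; non-labeled SST-14 defined non-specific binding. Incubation stopped by glass-fiber filtration, bound radioactivity counted; IC50 for half-maximal binding inhibition estimated and Ki derived.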

[4] = sPermeability by PAMPA; type: ADME; settings: read-out: permeability
In short: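 Parallel artificial membrane permeation; Pe categorized as low (<0.1), medium (0.1–1.0) or high (>1.0).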

[5] = Terminal half-life in Wistar rat administered as single dose; type: ADME, organism-based; settings: in vivo, read-out: beta t1/2 (converted)
[6] = biological target: Somatostatin receptor type 4 (Homo sapiens, UniProt P31391); assay: Displacement of SST14 from human recombinant SST4 receptor; in short: as §1
Sequence of Somatostatin receptor type 4 (P31391 whole entry): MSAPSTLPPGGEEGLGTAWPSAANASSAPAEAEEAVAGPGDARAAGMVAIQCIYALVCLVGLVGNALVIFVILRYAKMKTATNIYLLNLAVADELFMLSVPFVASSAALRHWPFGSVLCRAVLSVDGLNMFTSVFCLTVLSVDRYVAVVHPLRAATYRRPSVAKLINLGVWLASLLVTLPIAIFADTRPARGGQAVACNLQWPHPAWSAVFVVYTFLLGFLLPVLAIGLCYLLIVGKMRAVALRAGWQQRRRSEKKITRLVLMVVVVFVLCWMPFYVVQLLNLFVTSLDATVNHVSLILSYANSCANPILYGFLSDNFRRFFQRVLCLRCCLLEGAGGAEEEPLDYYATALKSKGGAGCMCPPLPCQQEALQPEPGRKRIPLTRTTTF

[7] = Oral bioavailability in Wistar rat administered as single dose; type: ADME, organism-based; settings: in vivo
[8] = Volume of distribution at steady state in Wistar rat administered as single dose; type: ADME, organism-based; settings: in vivo, read-out: Vdss
[9] = biological target: Somatostatin receptor type 5 (Homo sapiens, UniProt P35346); assay: Displacement of SST14 from human recombinant SST5 receptor expressed in CHO cells by radioligand binding assay; type: cell-based; in short: as §1
Sequence of Somatostatin receptor type 5 (P35346 whole entry): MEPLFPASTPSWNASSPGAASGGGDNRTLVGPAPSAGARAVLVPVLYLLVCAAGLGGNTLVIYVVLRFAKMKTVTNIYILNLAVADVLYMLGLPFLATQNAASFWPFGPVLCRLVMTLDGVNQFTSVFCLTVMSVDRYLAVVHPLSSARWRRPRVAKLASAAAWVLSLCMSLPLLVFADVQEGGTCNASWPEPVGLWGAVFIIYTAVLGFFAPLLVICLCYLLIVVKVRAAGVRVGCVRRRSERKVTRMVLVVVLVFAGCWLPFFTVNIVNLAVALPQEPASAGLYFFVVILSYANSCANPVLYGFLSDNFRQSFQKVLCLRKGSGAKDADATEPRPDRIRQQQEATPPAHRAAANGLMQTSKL

[10] = biological target: Somatostatin receptor type 2 (Homo sapiens, UniProt P30874); assay: Displacement of SST14 from human recombinant SST2 receptor; in short: as §1
Sequence of Somatostatin receptor type 2 (P30874 whole entry): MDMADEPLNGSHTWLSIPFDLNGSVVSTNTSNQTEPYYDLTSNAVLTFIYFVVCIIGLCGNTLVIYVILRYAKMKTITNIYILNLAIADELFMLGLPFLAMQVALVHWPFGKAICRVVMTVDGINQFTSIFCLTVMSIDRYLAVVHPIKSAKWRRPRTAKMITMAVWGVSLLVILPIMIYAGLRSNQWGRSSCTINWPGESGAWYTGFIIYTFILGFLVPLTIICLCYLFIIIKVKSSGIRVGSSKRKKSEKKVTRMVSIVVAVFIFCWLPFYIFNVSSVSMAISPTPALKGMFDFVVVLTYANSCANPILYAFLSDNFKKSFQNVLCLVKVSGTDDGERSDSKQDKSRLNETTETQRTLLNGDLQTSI

Histamine H1 receptor = Histamine H1 receptor (Homo sapiens, UniProt P35367); assay: Binding affinity to human histamine H1 receptor
Sequence of Histamine H1 receptor (P35367 whole entry): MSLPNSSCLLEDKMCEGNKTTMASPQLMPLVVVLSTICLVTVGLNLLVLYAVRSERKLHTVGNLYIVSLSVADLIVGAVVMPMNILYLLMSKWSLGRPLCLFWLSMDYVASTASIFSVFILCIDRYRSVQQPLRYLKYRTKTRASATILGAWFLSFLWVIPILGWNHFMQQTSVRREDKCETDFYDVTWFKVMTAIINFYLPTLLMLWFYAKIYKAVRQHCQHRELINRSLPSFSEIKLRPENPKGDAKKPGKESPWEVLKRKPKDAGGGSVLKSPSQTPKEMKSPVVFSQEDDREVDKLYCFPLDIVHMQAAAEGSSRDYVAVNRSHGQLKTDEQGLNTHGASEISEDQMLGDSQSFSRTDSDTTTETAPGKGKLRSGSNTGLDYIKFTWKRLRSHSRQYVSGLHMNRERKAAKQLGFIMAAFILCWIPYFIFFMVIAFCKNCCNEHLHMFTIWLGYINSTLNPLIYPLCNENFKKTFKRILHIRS

[11] = biological target: Somatostatin receptor type 1 (Homo sapiens, UniProt P30872); assay: Displacement of SST14 from human recombinant SST1 receptor; in short: as §1
Sequence of Somatostatin receptor type 1 (P30872 whole entry): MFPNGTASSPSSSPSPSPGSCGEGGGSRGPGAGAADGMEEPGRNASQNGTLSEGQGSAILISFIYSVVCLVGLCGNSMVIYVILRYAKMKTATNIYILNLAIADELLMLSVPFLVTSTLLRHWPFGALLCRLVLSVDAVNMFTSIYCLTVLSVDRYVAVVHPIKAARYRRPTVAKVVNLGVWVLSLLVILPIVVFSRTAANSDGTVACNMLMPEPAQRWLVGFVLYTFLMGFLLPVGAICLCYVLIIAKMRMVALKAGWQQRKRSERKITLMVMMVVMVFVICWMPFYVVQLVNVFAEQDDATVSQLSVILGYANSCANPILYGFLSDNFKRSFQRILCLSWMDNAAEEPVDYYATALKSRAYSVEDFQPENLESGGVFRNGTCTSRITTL

[12] = biological target: 5-hydroxytryptamine receptor 2B (Homo sapiens, UniProt P41595); assay: Binding affinity to human 5HT2B receptor
Sequence of 5-hydroxytryptamine receptor 2B (P41595 whole entry): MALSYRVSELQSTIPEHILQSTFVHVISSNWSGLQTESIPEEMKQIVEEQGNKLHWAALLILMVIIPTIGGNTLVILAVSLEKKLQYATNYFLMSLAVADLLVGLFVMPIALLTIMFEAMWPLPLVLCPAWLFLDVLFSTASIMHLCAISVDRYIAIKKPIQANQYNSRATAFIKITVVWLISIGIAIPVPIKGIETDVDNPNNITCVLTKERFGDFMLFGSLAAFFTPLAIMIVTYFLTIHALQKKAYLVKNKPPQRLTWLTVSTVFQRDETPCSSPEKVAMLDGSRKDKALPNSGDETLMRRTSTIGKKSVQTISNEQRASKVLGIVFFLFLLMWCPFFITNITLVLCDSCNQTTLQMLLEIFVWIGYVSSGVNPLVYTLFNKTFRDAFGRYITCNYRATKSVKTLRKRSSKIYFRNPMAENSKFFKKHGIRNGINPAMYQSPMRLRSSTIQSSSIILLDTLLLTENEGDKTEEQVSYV

Homo sapiens = species on record: Homo sapiens; assay: Selectivity ratio of Ki for human histamine H1 receptor to Ki for human SST5 receptor
[13] = Octanol-TAPSO partition coefficient, log D at pH 7.4 by spectrophotometry; type: physicochemical; settings: octanol/TAPSO buffer
In short: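 Spectrophotometric log D in 1-octanol/50 mM TAPSO buffer, pH 7.4, containing 5% (v/v) DMSO.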

[14] = Dissociation constant, pKa by spectrophotometry; type: physicochemical
hERG (KCNH2) = hERG (KCNH2) (Homo sapiens, UniProt Q12809); assay: (§2) Inhibition of human ERG expressed in CHO cells by patch clamp technique; type: cell-based; settings: human, CHO cells expressing human ERG
[15] = biological target: Voltage-gated inwardly rectifying potassium channel KCNH2 (Homo sapiens, UniProt Q12809); assay: as §2; type: cell-based
Sequence of Voltage-gated inwardly rectifying potassium channel KCNH2 (Q12809 whole entry): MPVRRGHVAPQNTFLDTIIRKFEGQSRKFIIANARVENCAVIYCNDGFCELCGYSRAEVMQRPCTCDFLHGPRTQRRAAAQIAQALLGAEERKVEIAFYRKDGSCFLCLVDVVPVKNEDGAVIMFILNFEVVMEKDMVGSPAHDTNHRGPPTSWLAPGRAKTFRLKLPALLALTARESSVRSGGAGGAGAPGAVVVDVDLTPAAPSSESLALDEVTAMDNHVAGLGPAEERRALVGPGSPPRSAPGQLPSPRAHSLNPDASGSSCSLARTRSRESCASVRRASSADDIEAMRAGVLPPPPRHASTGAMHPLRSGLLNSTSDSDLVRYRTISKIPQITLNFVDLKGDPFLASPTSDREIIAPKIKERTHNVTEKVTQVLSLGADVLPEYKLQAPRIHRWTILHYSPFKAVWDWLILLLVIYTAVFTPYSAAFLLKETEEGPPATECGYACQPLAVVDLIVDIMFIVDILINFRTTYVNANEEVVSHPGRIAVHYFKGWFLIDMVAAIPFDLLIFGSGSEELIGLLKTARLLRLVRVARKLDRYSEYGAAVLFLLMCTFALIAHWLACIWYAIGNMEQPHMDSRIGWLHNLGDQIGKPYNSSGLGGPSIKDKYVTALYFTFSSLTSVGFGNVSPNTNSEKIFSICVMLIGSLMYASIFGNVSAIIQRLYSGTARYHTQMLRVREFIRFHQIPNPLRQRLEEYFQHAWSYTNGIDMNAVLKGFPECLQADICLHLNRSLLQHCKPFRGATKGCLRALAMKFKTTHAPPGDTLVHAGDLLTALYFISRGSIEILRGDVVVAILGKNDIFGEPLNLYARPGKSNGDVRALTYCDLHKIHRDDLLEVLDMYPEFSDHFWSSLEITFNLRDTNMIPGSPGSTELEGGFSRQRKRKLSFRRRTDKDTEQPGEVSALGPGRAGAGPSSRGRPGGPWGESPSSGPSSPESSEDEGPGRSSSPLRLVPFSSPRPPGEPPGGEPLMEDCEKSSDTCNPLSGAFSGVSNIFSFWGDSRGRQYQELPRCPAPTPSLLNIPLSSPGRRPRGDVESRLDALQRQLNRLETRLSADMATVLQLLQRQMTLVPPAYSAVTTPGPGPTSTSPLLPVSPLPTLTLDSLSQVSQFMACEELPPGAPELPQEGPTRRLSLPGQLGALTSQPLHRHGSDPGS

SMILES | clearance [1] | solubility [2] | Ki [3] | Papp [4] | half-life [5] | Ki [6] | bioavailability [7] | Vd [8] | Ki [9] | Ki [10] | Ki (Histamine H1 receptor) | Ki [11] | Ki [12] | Ratio Ki (Homo sapiens) | logD [13] | pKa [14] | IC50 (hERG (KCNH2)) | IC50 [15]
CCOc1cc(CN2CCC(Nc3nc4ccc(Cl)cc4o3)CC2)ccc1Cl | 37 mL/min/kg | 44 µg/mL (≈ 105 µM) | > 10 µM | 4.81 ×10⁻⁶ cm/s | 2.6 h | > 10 µM | 33% | 4.6 L/kg | 0.239 µM | > 10 µM |  |  |  |  |  |  |  | 
CCOc1cc(CN2CCC(Nc3nc4cc(NC(=O)C5CCC5)ccc4o3)CC2)ccc1OC |  | > 638 µg/mL | > 10 µM | 1.1 ×10⁻⁶ cm/s |  | > 10 µM |  |  | 0.182 µM | > 10 µM | 0.923 µM | 4.95 µM | > 10 µM | 5.1 | 2.64 |  |  | 
CCOc1cc(CN2CCC(Nc3nc4cc(S(N)(=O)=O)ccc4o3)CC2)cc(OCC)c1N |  | 335 µg/mL (≈ 684 µM) |  |  |  |  |  |  |  |  | 2.6 µM | 1.75 µM |  | 200 | 1.62 | 8.28 |  | 
CCOc1cc(CN2CCC(Nc3nc4ccccc4o3)CC2)ccc1Cl |  | 44 µg/mL (≈ 114 µM) | > 10 µM | 0.49 ×10⁻⁶ cm/s |  | > 10 µM |  |  |  | > 10 µM | 0.266 µM |  | 0.074 µM | 2.4 | 3.44 | 7.63 |  | 
CCOc1cc(CN2CCC(Nc3nc4cc(NS(=O)(=O)c5ccccc5)ccc4o3)CC2)ccc1OC |  | 145 µg/mL (≈ 270 µM) | > 10 µM | 2.2 ×10⁻⁶ cm/s |  | > 10 µM |  |  | 0.205 µM | > 10 µM | 0.199 µM |  |  | 1 | 1.93 | 7.72 |  | 
CCOc1cc(CN2CCC(Nc3nc4cc(NS(=O)(=O)c5cn(C)cn5)ccc4o3)CC2)ccc1OC | 41 mL/min/kg | > 720 µg/mL | > 10 µM | 0.49 ×10⁻⁶ cm/s | 1.5 h | > 10 µM | 2% | 2.2 L/kg | 0.175 µM | > 10 µM |  |  |  |  | 1.48 | 7.91 |  | 
CCOc1cc(CN2CCC(Nc3nc4cc(S(N)(=O)=O)ccc4o3)CC2)ccc1OC | 103 mL/min/kg | > 614 µg/mL | > 10 µM | 1.64 ×10⁻⁶ cm/s | 1.7 h | > 10 µM | 4% | 8.2 L/kg | 0.529 µM | > 10 µM | 0.52 µM |  |  | 1 | 1.51 | 8.05 | 3.5 µM | 
CCOc1cc(CN2CCC(Nc3nc4cc(S(=O)(=O)CC)ccc4o3)CC2)cc(OC2CCOCC2)c1 |  | 183 µg/mL (≈ 337 µM) | > 10 µM | 1.75 ×10⁻⁶ cm/s |  | > 10 µM |  |  | 0.055 µM | > 10 µM | 38.4 µM |  |  | 698 | 3.13 | 7.55 |  | 
CCOc1cc(CN2CCC(Nc3nc4cc(C(N)=O)ccc4o3)CC2)cc(OCC)c1F | 28 mL/min/kg | 148 µg/mL (≈ 324 µM) | > 10 µM | 1.61 ×10⁻⁶ cm/s | 2.5 h | > 10 µM | 38% | 3.3 L/kg | 0.008 µM | > 10 µM |  |  |  |  | 2.96 | 7.72 |  | 0.43 µM
CCOc1cc(CN2CCC(Nc3nc4ccccc4o3)CC2)cc(OC2CCOCC2)c1 |  | 212 µg/mL (≈ 469 µM) | > 10 µM | 2.05 ×10⁻⁶ cm/s |  | > 10 µM |  |  | 0.199 µM | > 10 µM | 3.6 µM |  | 0.094 µM | 18 | 3.02 | 7.76 |  | 
CCOc1cc(CN2CCC(Nc3nc4cc(C(=O)O)ccc4o3)CC2)cc(OCC)c1Cl | 18 mL/min/kg | 14 µg/mL (≈ 29.5 µM) | > 10 µM | 2.09 ×10⁻⁶ cm/s | 4.9 h | > 10 µM | 12% | 1.8 L/kg | 0.003 µM | > 10 µM |  | 4.5 µM |  | > 200 | 1.82 |  |  | > 10 µM
CCOc1cc(CN2CCC(Nc3nc4cc(Cl)c(S(N)(=O)=O)cc4o3)CC2)ccc1F |  | 32 µg/mL (≈ 66.3 µM) | > 10 µM | 2.45 ×10⁻⁶ cm/s |  | > 10 µM |  |  | 0.252 µM | > 10 µM | 1.37 µM |  | > 10 µM | 5.5 | 2.78 | 7.61 |  | 
CCOc1cc(CN2CCC(Nc3nc4cc(Cl)c(S(N)(=O)=O)cc4o3)CC2)ccc1OC |  | 338 µg/mL (≈ 683 µM) | > 10 µM | 1.1 ×10⁻⁶ cm/s |  | > 10 µM |  |  | 0.343 µM | > 10 µM | 1.01 µM |  |  | 3 | 2.67 | 7.92 |  | 
CCOc1cc(CN2CCC(Nc3nc4cc(S(=O)(=O)CC)ccc4o3)CC2)ccc1OC | 126 mL/min/kg | > 530 µg/mL | > 10 µM | 1.63 ×10⁻⁶ cm/s | 0.4 h | > 10 µM | 6% | 3.8 L/kg | 0.196 µM | > 10 µM |  |  |  |  | 2.13 | 8.1 |  | 
